Assay results reported in ChEMBL document CHEMBL1138762, “Novel cyclooxygenase-1 inhibitors discovered using affinity fingerprints” (J Med Chem, 2004).

Assays:
[1] = target: T1, Prostaglandin G/H synthase 1 (Ovis aries) (UniProt P05979); test: In vitro inhibitory activity against ovine cyclooxygenase-1 (COX-1) at 200 uM; Inactive
T1 sequence (whole entry): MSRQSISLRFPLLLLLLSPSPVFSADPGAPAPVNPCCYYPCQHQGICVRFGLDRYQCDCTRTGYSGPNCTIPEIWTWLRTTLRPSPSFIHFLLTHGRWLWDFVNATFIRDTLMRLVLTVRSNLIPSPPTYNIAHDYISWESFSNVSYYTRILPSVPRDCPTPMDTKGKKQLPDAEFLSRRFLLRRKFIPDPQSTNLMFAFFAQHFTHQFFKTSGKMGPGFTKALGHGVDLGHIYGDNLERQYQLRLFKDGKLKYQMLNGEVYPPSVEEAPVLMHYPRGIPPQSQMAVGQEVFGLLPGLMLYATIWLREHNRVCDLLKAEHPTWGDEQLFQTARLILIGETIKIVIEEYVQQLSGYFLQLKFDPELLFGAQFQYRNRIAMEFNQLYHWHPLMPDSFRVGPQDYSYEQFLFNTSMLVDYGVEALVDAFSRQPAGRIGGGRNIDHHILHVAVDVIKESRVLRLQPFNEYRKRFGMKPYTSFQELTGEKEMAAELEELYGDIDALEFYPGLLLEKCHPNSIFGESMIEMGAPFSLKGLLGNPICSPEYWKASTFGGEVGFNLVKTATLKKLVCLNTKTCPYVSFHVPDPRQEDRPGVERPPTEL

[2] = target: T2, Prostaglandin G/H synthase 1 (Ovis aries, UniProt P05979); test: In vitro inhibitory activity against ovine cyclooxygenase-1 (COX-1)
T2 sequence (P05979 whole entry): T1 sequence (whole entry)
Procedure, shortened: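 Ovine COX-1 (0.17 unit/μL final) with heme (1 μM final) in Tris-HCl pH 8 buffer, preincubated with compound 10 min at room temperature. Started with saturating TMPD, then arachidonic acid to 10 μM, 5 min at room temperature. Absorbance increase at 590 nm. Half-log steps over −log[M] 9.0–3.5, DMSO 3% final. IC50 from nonlinear Hill fit, mean ± SEM of 2–5 determinations.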

[3] = target: T1, Prostaglandin G/H synthase 1 (Ovis aries); conditions: 200 uM

Row | SMILES | inhibition [1] [%] | also measured
1 | COc1ccc2c(c1)c(CC(=O)O)c(C)n2C(=O)c1ccc(Cl)cc1 | < 50 | 
2 | COc1c(O)ccc2c1oc1ccccc12 |  | IC50 [2]: 29 µM
3 | O=C(O)c1cc(-c2ccc(F)cc2F)ccc1O | < 50 | 
4 | O=C(O)Cc1ccccc1Nc1c(Cl)cccc1Cl |  | inhibition [3]: < 50%
5 | CCc1cccc2c3c([nH]c12)C(CC)(CC(=O)O)OCC3 (configuration not stated) | < 50 | 
6 | O=C(Nc1ccccc1O)c1ccccc1Cl |  | IC50 [2]: 69 µM
7 | Cc1cc(NC(=O)C2=C(O)c3ccccc3S(=O)(=O)N2C)no1 | < 50 | 
8 | COc1ccc2cc(CC(=O)O)ccc2c1 | < 50 | 
9 | COc1ccc2c(c1)c(CC(=O)OCC(=O)O)c(C)n2C(=O)c1ccc(Cl)cc1 | < 50 | 
10 | O=C(c1ccccc1)c1ccc(O)c(C(=O)c2ccccc2)c1O |  | IC50 [2]: 6 µM

Second part, led by results:

Row | inhibition [1] [%] | SMILES | also measured
11 | < 50 | CN1C(C(=O)Nc2ccccn2)=C(O)c2ccccc2S1(=O)=O | 
12 | < 50 | CC(C(=O)O)c1cccc(C(=O)c2ccccc2)c1 (configuration not stated) | 
13 | < 50 | COc1ccc2cc([C@H](C)C(=O)O)ccc2c1 | 
14 | < 50 | CC(C)Cc1ccc(C(C)C(=O)O)cc1 (configuration not stated) | 
15 | < 50 | CCCCC1C(=O)N(c2ccccc2)N(c2ccccc2)C1=O | 
16 | < 50 | CC(C(=O)O)c1ccc(N2Cc3ccccc3C2=O)cc1 (configuration not stated) | 
17 | < 50 | CC(C(=O)O)c1ccc(N2CC=CC2)c(Cl)c1 (configuration not stated) | 
